Measurements from ChEMBL document CHEMBL3734652, “Pyrrolo[3,4-c]pyridine-1,3(2H)-diones: A Novel Antimycobacterial Class Targeting Mycobacterial Respiration” (J Med Chem, 2015).
In brackets after ≈: the same amount, converted by molar mass.

Tests used:
[1] = system: Mycobacterium tuberculosis; test: Antimicrobial activity against Mycobacterium tuberculosis deltacydKO mutant under GAST/Fe medium assessed as growth inhibition after 14 days by alamar blue assay; format: functional
Outline: (§1)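 Broth microdilution in GAST/Fe medium against fully virulent Mtb H37RvMa or its derived strains (cytochrome bd oxidase deletion ΔcydKO; qcrB Ala317Thr point mutant). Plates were incubated 14 days, growth was read by Alamar Blue, and MIC90 was taken as the potency value.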

[2] = system: Mycobacterium tuberculosis; test: Antimicrobial activity against Mycobacterium tuberculosis deltacydKO/A317T mutant under GAST/Fe medium assessed as growth inhibition after 14 days by alamar blue assay; format: functional; outline: as §1

Row | Compound | MIC90 [1] [µM] | MIC90 [2] [µM]
1 | CCOC(=O)c1nc(C)c2c(c1N)C(=O)N(Cc1ccccc1)C2=O | 0.019 (≈ 0.00645 µg/mL) | >10
2 | Cc1noc(-c2nc(C)c3c(c2N)C(=O)N(Cc2cccc(OC(F)(F)F)c2)C3=O)n1 | <0.019 | >10
3 | Cc1nc(C(=O)OC2CC2)c(N)c2c1C(=O)N(Cc1ccccc1)C2=O | 0.039 (≈ 0.0137 µg/mL) | >10
4 | COc1cccc(CN2C(=O)c3c(C)nc(-c4nc(C)no4)c(N)c3C2=O)c1 | 0.039 (≈ 0.0148 µg/mL) | >10
5 | CCOC(=O)c1nc(C)c2c(c1N)C(=O)N(Cc1ccccc1)C2O (configuration not stated) | 0.019 (≈ 0.00649 µg/mL) | >10
6 | Cc1noc(-c2nc(C)c3c(c2N)C(=O)N(Cc2cccc(Cl)c2)C3=O)n1 | <0.019 | >10
